According to article PMC4938124 (Biochemistry, 2015):

Legend:
[1] = target: T1, hIYD·flox (Homo sapiens, UniProt Q6PHW0); assay: Stopped-flow kinetics of halotyrosine binding to hIYD·flox; settings: relative to Cl-, Br- and I-Tyr
T1 sequence (Q6PHW0 32-289): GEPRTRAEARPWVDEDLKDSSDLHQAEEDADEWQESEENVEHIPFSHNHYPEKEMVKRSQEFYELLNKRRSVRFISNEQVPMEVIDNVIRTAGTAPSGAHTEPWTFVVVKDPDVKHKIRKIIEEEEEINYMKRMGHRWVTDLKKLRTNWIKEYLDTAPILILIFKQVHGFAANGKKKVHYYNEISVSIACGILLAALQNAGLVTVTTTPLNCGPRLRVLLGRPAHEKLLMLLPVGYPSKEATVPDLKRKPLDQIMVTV
In short: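 hIYD (residues 1–31 removed, SUMO fusion, SUMO cleaved) in 500 mM NaCl, 10% glycerol, 1 mM DTT, 50 mM sodium phosphate pH 7.4, 25 °C. Stopped-flow mixing of equal volumes under air: hIYD·flox 2 μM final with halotyrosine 5–50 μM final. Flavin fluorescence quench (λex 450 nm, λem >530 nm) followed 1 ms–1 s, fit single-exponential. kon from least-squares fit of kobs versus ligand concentration.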

[2] = target: T2, hIYD·flhq (Homo sapiens, UniProt Q6PHW0); assay: Stopped-flow single-turnover oxidation of hIYD·flhq by halotyrosines; format: biochemical; settings: set by detection threshold of the stopped-flow instrument
T2 sequence (Q6PHW0 32-289): T1 sequence (Q6PHW0 32-289)
In short: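 Anaerobic stopped-flow at 25 °C, pH 7.4 phosphate/NaCl/glycerol/DTT buffer. Dithionite-reduced hIYD·flhq was mixed 1:1 with argon-sparged halotyrosine. At 8 μM enzyme, I-Tyr was 20–200 μM and A446 was followed from 10 ms to beyond 7 s with single-exponential fits. At 5 μM enzyme, substrate was 200 μM, with diode-array spectra from 4 ms plus A360 traces fit single- or double-exponential. Spectra were globally analysed.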

[3] = system: IYD; settings: cited from earlier work
[4] = target: hIYD; settings: estimate, limited by solubility; cited from earlier work
[5] = target: T2, hIYD·flhq; assay: Stopped-flow oxidation of hIYD·flhq by oxygen; format: biochemical; settings: A446, 25 °C, pH 7.4, oxygen 60–610 μM
In short: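 hIYD·flhq, made by stoichiometric dithionite titration under anaerobic conditions, 5 μM final, in 500 mM NaCl, 10% glycerol, 1 mM DTT, 50 mM sodium phosphate pH 7.4, 25 °C. Stopped-flow mix with equal volume of same buffer equilibrated with air or 10/50/100% O2 (oxygen solutions 60–610 μM). A446 traces single-exponential; diode-array spectra 4 ms–7 s. kox from linear fit of kobs versus [O2]; three independent measurements averaged.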

With N[C@@H](Cc1ccc(O)c(F)c1)C(=O)O [F-Tyr] the “binding rate (kon) slower than the other halotyrosines” value [1] was “approximately 5 fold”, the “binding rate (kon) slower than the other halotyrosines” value ([1]; listed as fluorotyrosine) was 5 fold and the “oxidation of flhq slower than that with I-Tyr” value [2] was “at least 160 fold”. The “dehalogenation by IYD” value [3] was “inert”.
In the case of N[C@@H](Cc1ccc(O)cc1)C(=O)O [Tyr, tyrosine], the Kd [4] is listed as > 1000 µM.
In the case of O=O [oxygen], the “kox, second-order rate constant for reaction between hIYD·flhq and oxygen” value [5] is reported as “(9.3 ± 0.3) × 10^3 M^–1 s^–1”.
